Test results as given in ChEMBL document CHEMBL1147937, “Kinesin spindle protein (KSP) inhibitors. Part V: discovery of 2-propylamino-2,4-diaryl-2,5-dihydropyrroles as potent, water-soluble KSP inhibitors, and modulation of their basicity by beta-fluorination to overcome cellular efflux by P-glycoprotein” (Bioorg Med Chem Lett, 2007).
Values belong to the molecule of their own block, whether it stands above or below them.

Key:
[1] = target: T1, Kinesin-like protein KIF11 (Homo sapiens, UniProt P52732); test: Inhibition of KSP
T1 sequence (P52732 whole entry): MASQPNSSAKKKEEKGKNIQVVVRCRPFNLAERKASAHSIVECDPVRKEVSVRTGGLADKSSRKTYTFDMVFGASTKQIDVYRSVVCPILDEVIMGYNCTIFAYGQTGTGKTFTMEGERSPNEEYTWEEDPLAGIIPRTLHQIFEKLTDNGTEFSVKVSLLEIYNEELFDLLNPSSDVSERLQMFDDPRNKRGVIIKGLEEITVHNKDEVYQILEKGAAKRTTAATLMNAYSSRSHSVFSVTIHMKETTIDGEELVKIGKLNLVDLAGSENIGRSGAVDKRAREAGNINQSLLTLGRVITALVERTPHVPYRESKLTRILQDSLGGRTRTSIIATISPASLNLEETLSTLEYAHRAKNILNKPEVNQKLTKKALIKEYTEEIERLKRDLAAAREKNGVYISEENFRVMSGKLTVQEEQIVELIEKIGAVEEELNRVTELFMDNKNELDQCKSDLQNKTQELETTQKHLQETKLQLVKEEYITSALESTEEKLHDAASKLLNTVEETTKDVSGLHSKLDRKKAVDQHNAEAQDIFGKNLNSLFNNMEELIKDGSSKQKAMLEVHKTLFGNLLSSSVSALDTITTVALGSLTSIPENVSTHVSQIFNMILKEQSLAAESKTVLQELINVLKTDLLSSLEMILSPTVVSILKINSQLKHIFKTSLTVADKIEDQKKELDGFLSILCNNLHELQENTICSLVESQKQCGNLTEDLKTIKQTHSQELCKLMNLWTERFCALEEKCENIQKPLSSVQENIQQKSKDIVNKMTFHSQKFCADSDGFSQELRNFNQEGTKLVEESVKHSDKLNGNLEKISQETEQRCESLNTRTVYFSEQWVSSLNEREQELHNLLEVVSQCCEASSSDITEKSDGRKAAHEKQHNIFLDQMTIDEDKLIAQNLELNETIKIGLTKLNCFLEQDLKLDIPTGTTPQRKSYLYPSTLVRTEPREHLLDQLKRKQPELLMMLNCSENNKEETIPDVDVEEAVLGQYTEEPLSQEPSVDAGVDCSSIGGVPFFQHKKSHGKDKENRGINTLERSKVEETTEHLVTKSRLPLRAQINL

[2] = Partition coefficient, log P of the compound; type: physicochemical; details: octanol/water
[3] = Ratio of IC50 for human KBV1 cells to human KB31 cells after 16 hrs; type: cell-based; details: KBV1 cells and KB31 cells, read-out: Ratio IC50
Procedure, shortened: (§1)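 IC50 for induction of G2/M (mitotic) block was determined in two human epidermoid carcinoma lines: parental KB-3-1, which lacks Pgp, and KB-V-1. KB-V-1 was derived by culturing KB-3-1 with vinblastine and highly overexpresses Pgp. The MDR ratio is the quotient of the KB-V-1 IC50 over the KB-3-1 IC50.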

[4] = Dissociation constant, pKa of the compound; type: physicochemical
Procedure, shortened: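 Ionization constant measured with an automated pKa titrator; the value is the average of n = 3 determinations.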

[5] = Solubility in 0.1 M citrate at pH 4.0; type: physicochemical; details: 0.1 M citrate buffer
Procedure, shortened: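 Aqueous solubility measured on the free-base form in 0.1 M citrate, with an initial pH of 4.0.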

[6] = target: Voltage-gated inwardly rectifying potassium channel KCNH2 (Homo sapiens, UniProt Q12809); test: Inhibition of hERG expressed in CHO cells by cell voltage clamp assay; type: toxicity, cell-based
MDR1 [7] = test: Efflux ratio of permeability from basolateral to apical over apical to basolateral side of the […] cell transfected with MDR1 by monolayer transport assay; type: ADME, cell-based; details: LLC-PK1
Procedure, shortened: (§2)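 Monolayer transport assay in LLC-PK1 cells transfected with the human MDR1 gene. The efflux ratio is basolateral-to-apical over apical-to-basolateral transport. Passive permeability is reported in 10^-6 cm/s.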

[8] = target: T1, Kinesin-like protein KIF11; test: Inhibition of KSP in KBV1 cells overexpressing Pgp; type: cell-based; procedure, shortened: as §1
MDR1 [9] = test: Permeability across LLCPK1 cells expressing MDR1 gene; type: ADME, cell-based; details: human, LLC-PK1; read-out: permeability; procedure, shortened: as §2
[10] = target: T1, Kinesin-like protein KIF11; test: Inhibition of KSP in KB31 cells; type: cell-based; procedure, shortened: as §1

Sequence of Voltage-gated inwardly rectifying potassium channel KCNH2 (Q12809 whole entry): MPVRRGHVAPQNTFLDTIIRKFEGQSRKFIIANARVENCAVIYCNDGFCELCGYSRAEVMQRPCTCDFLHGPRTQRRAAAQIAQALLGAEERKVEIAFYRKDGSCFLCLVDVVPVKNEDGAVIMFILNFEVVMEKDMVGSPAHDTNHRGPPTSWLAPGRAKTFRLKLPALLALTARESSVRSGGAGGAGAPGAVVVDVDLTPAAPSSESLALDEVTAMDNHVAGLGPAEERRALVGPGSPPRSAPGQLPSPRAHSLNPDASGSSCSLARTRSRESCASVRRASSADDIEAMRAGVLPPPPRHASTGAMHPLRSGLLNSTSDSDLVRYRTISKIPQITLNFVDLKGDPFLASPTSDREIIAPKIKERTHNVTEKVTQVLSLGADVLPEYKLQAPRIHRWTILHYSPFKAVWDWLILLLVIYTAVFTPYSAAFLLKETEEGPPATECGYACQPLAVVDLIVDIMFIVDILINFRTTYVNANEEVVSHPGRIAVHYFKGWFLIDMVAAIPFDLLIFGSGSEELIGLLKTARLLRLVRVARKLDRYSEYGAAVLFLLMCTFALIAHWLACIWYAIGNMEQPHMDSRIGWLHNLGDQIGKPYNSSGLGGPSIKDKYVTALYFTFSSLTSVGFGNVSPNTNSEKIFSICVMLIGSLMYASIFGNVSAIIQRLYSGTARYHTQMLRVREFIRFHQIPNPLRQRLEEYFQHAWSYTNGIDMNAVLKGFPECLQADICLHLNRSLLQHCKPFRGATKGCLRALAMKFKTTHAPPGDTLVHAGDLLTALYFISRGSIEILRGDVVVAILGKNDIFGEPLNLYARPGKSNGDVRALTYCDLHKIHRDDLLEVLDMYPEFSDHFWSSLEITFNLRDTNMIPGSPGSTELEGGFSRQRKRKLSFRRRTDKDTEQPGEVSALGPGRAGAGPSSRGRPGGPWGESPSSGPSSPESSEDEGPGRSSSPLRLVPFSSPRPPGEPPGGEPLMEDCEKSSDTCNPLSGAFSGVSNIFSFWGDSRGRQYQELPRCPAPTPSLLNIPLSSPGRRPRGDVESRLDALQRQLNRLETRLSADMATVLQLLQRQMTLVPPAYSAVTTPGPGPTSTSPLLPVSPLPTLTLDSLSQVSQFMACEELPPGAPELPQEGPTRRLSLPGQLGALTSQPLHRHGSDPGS

SMILES: CN(C)C(=O)N1CC(c2cc(F)ccc2F)=C[C@@]1(CCCNCC(F)(F)F)c1ccccc1
IC50 [1]: 110 nM
logP [2]: > 3.2
selectivity ratio at 16 h [3]: 1
pKa [4]: 5.2

SMILES: CN(C)C(=O)N1N=C(c2cc(F)ccc2F)C[C@@]1(CCCN)c1ccccc1
solubility [5]: > 12 mg/mL
IC50 [6]: 19300 nM
selectivity ratio at 16 h [3]: 490
pKa [4]: 10.3

SMILES: CN(C)C(=O)N1CC(c2cc(F)ccc2F)=C[C@@]1(CCCNCC(F)F)c1ccccc1
IC50 [1]: 12.1 nM
logP [2]: 3.4
selectivity ratio at 16 h [3]: 3
pKa [4]: 7

The remaining molecules from weak to strong by IC50 [1], led by results:

IC50 [1]: 10.2 nM
logP [2]: 1.6
pKa [4]: 10.7
SMILES: CCNCCC[C@@]1(c2ccccc2)C=C(c2cc(F)ccc2F)CN1C(=O)N(C)C
selectivity ratio at 16 h [3]: > 135

IC50 [1]: 10.2 nM
logP [2]: 2.6
pKa [4]: 8.8
SMILES: CN(C)C(=O)N1CC(c2cc(F)ccc2F)=C[C@@]1(CCCNCCF)c1ccccc1
selectivity ratio at 16 h [3]: 32

IC50 [1]: 5.2 nM
logP [2]: 3.2
solubility [5]: > 10 mg/mL
efflux ratio (MDR1 [7]): 2.5
IC50 [10]: 24 nM
IC50 [8]: 123 nM
Papp (MDR1 [9]): 38 ×10⁻⁶ cm/s
SMILES: CN(C)C(=O)N1CC(c2cc(F)ccc2F)=C[C@@]1(CC[C@H](N)C(F)F)c1ccccc1
IC50 [6]: 15900 nM
selectivity ratio at 16 h [3]: 5

IC50 [1]: 2.2 nM
logP [2]: 1.1
solubility [5]: > 12 mg/mL
pKa [4]: 10.3
efflux ratio (MDR1 [7]): 18.5
IC50 [8]: 28000 nM
Papp (MDR1 [9]): 4 ×10⁻⁶ cm/s
SMILES: CN(C)C(=O)N1CC(c2cc(F)ccc2F)=C[C@@]1(CCCN)c1ccccc1
IC50 [6]: 7100 nM
selectivity ratio at 16 h [3]: 1200
